Experimental findings from ChEMBL document CHEMBL3102796 are described below.

In experiment [1] the target is T1, Neuraminidase (Influenza A virus, UniProt B4URF0). Nature of the experiment: Inhibition of Influenza A virus A/Hong Kong/8/1968 (H3N2) neuraminidase using MUNANA as substrate preincubated for 30 mins measured after 2 hrs.
Experiment [2] concerns the target T1, Neuraminidase. Nature of the experiment: Inhibition of Influenza A virus H5N1 neuraminidase using MUNANA as substrate preincubated for 30 mins measured after 2 hrs.
The subject of experiment [3] is Influenza A virus. The experiment can be described thus: Antiviral activity against Influenza A virus A/California/07/2009 (H1N1) infected in MDCK cells assessed as reduction in virus plaque formation after 5 days. Type of experiment: functional, organism-based. The note with it: 120 h. The gist of the method: (§1)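 MDCK cells were seeded at 1×10^6 per well and inoculated with virus at confluence. Serial ten-fold dilutions of inhibitor were added in an overlay of serum-free DMEM with 0.6% agarose and 1 µg/mL TPCK-treated trypsin. The overlay was removed after 5 days, and cells were fixed with 70% ethanol and stained with 0.2% crystal violet.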

Experiment [4] addresses T1, Neuraminidase. The experiment can be described thus: Inhibition of Influenza A virus H3N2 neuraminidase using MUNANA as substrate preincubated for 30 mins measured after 2 hrs.
Experiment [5] has as its system Influenza A virus. Nature of the experiment: Antiviral activity against Influenza A virus A/Hong Kong/8/1968 (H3N2) infected in MDCK cells assessed as reduction in virus plaque formation after 5 days. The settings on record: 120 h. Type of experiment: functional, organism-based. The gist of the method: as §1
For experiment [6], the target named is T1, Neuraminidase. Nature of the experiment: Inhibition of Influenza A virus A/California/07/2009 (H1N1) neuraminidase using MUNANA as substrate preincubated for 30 mins measured after 2 hrs.

T1 sequence (B4URF0 whole entry): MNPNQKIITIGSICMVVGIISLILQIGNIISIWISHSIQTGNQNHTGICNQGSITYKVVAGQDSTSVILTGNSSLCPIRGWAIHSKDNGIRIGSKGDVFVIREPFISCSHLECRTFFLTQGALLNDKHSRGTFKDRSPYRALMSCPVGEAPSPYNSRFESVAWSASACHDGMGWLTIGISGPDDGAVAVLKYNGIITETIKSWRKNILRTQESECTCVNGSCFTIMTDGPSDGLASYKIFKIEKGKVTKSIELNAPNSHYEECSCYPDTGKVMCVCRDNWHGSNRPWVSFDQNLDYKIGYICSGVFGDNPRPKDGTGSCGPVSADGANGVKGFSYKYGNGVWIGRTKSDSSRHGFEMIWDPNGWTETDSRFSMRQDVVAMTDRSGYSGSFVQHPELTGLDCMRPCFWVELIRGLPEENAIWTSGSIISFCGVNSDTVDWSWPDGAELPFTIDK

Consider `CC(=O)N[C@H]1[C@H]([C@H](O)[C@H](O)CO)OC(SCCCCCCS)(C(=O)O)C[C@@H]1N` (stereo not given in full), for which the IC50 against Neuraminidase [1] is 64 µM; against Neuraminidase [2], 127 µM; with Influenza A virus [3] it was over 100 µM; against Neuraminidase [4] it was 178 µM; in the experiment on Influenza A virus [5], 10 µM; at Neuraminidase [6], 56 µM.

For `CC(=O)N[C@H]1[C@H]([C@H](O)[C@H](O)CO)OC(SCCCCCCSC2(C(=O)O)C[C@H](N)[C@@H](NC(C)=O)[C@H]([C@H](O)[C@H](O)CO)O2)(C(=O)O)C[C@@H]1N` (stereo not given in full), the IC50 against Neuraminidase [1] was found to be 11.6 µM; against Neuraminidase [2], 20 µM; in the experiment with Influenza A virus [3] it was 100 µM; at Neuraminidase [4], 32 µM; with Influenza A virus [5], 1 µM; against Neuraminidase [6], 9.9 µM.

For the molecule `CC(=O)N[C@H]1[C@H]([C@H](O)[C@H](O)CO)OC(SCCCCCCCCCCCCSC2(C(=O)O)C[C@H](N)[C@@H](NC(C)=O)[C@H]([C@H](O)[C@H](O)CO)O2)(C(=O)O)C[C@@H]1N` (stereo not given in full), the half-maximal inhibitory concentration (IC50) against Neuraminidase [1] turned out to be 15 µM; on Neuraminidase [2] it was 31 µM; with Influenza A virus [3], 100 µM; on Neuraminidase [4], 40 µM; in the experiment with Influenza A virus [5] it was 1 µM; against Neuraminidase [6], 11 µM.

Take `CC(=O)N[C@H]1[C@H]([C@H](O)[C@H](O)CO)OC(SCCOCCOCCOCCSC2(C(=O)O)C[C@H](N)[C@@H](NC(C)=O)[C@H]([C@H](O)[C@H](O)CO)O2)(C(=O)O)C[C@@H]1N` (stereo not given in full): the IC50 turned out to be 11 µM against Neuraminidase [1]; 28 µM against Neuraminidase [2]; 100 µM in the experiment with Influenza A virus [3]; 39 µM against Neuraminidase [4]; 1 µM with Influenza A virus [5]; 9.8 µM against Neuraminidase [6].

Regarding `CC(=O)N[C@H]1[C@H]([C@H](O)[C@H](O)CO)OC(SCCOCCOCCOCCOCCSC2(C(=O)O)C[C@H](N)[C@@H](NC(C)=O)[C@H]([C@H](O)[C@H](O)CO)O2)(C(=O)O)C[C@@H]1N` (stereo not given in full), the IC50 at Neuraminidase [1] worked out at 21 µM; on Neuraminidase [2], 64 µM; in the experiment on Influenza A virus [3], 100 µM; at Neuraminidase [4], 178 µM; in the experiment with Influenza A virus [5], 1 µM; against Neuraminidase [6], 36 µM.

`CC(=O)N[C@H]1[C@H]([C@H](O)[C@H](O)CO)OC(SCCOCCOCCOCCOCCOCCSC2(C(=O)O)C[C@H](N)[C@@H](NC(C)=O)[C@H]([C@H](O)[C@H](O)CO)O2)(C(=O)O)C[C@@H]1N` (stereo not given in full): the IC50 stood at 33 µM against Neuraminidase [1]; 85 µM against Neuraminidase [2]; 100 µM in the experiment on Influenza A virus [3]; 216 µM against Neuraminidase [4]; 1 µM in the experiment with Influenza A virus [5]; 45 µM against Neuraminidase [6].

`CC(=O)N[C@H]1[C@H]([C@H](O)[C@H](O)CO)OC(SCCCCCCS)(C(=O)O)C[C@@H]1NC(=N)N` (stereo not given in full): the IC50 against Neuraminidase [1] is 0.55 µM; on Neuraminidase [2], 0.1 µM; in the experiment with Influenza A virus [3] it was 10 µM; at Neuraminidase [4], 1 µM; with Influenza A virus [5], 1 µM; against Neuraminidase [6], 0.8 µM.

For the molecule `CC(=O)N[C@H]1[C@H]([C@H](O)[C@H](O)CO)OC(SCCCCCCSC2(C(=O)O)C[C@H](NC(=N)N)[C@@H](NC(C)=O)[C@H]([C@H](O)[C@H](O)CO)O2)(C(=O)O)C[C@@H]1NC(=N)N` (stereo not given in full), the IC50 against Neuraminidase [1] is 0.25 µM; against Neuraminidase [2] it was 0.2 µM; in the experiment on Influenza A virus [3] it was 1 µM; on Neuraminidase [4] it was 4.2 µM; with Influenza A virus [5], 0.01 µM; against Neuraminidase [6], 0.26 µM.

As for `CC(=O)N[C@H]1[C@H]([C@H](O)[C@H](O)CO)OC(SCCCCCCCCCCCCSC2(C(=O)O)C[C@H](NC(=N)N)[C@@H](NC(C)=O)[C@H]([C@H](O)[C@H](O)CO)O2)(C(=O)O)C[C@@H]1NC(=N)N` (stereo not given in full), the IC50 on Neuraminidase [1] is 0.5 µM; at Neuraminidase [2] it was 0.73 µM; with Influenza A virus [3] it was 1 µM; against Neuraminidase [4], 12 µM; in the experiment with Influenza A virus [5] it was 0.1 µM; against Neuraminidase [6], 0.8 µM.

Regarding `CC(=O)N[C@H]1[C@H]([C@H](O)[C@H](O)CO)OC(SCCOCCOCCOCCSC2(C(=O)O)C[C@H](NC(=N)N)[C@@H](NC(C)=O)[C@H]([C@H](O)[C@H](O)CO)O2)(C(=O)O)C[C@@H]1NC(=N)N` (stereo not given in full), the IC50 against Neuraminidase [1] came to 1.78 µM; on Neuraminidase [2] it was 2.5 µM; in the experiment with Influenza A virus [3], 1 µM; against Neuraminidase [4], 10 µM; in the experiment with Influenza A virus [5], 0.1 µM; against Neuraminidase [6] it was 2.4 µM.

As for `CC(=O)N[C@H]1[C@H]([C@H](O)[C@H](O)CO)OC(SCCOCCOCCOCCOCCSC2(C(=O)O)C[C@H](NC(=N)N)[C@@H](NC(C)=O)[C@H]([C@H](O)[C@H](O)CO)O2)(C(=O)O)C[C@@H]1NC(=N)N` (stereo not given in full), the half-maximal inhibitory concentration (IC50) was 1 µM against Neuraminidase [1]; 1.1 µM against Neuraminidase [2]; 1 µM with Influenza A virus [3]; 10 µM on Neuraminidase [4]; 0.01 µM in the experiment with Influenza A virus [5]; 1.2 µM against Neuraminidase [6].

Regarding `CCOC(=O)C1=C[C@@H](OC(CC)CC)[C@H](NC(C)=O)[C@@H](N)C1` [OSELTAMIVIR], the IC50 in the experiment with Influenza A virus [3] and in the experiment on Influenza A virus [5] was 0.001 µM in each case.

Consider `CC(=O)N[C@H]1[C@H]([C@H](O)[C@H](O)CO)OC(C(=O)O)=C[C@@H]1NC(=N)N` [ZANAMIVIR], for which the concentration for half-maximal inhibition (IC50) turned out to be 0.01 µM in the experiment with Influenza A virus [3] and 0.001 µM with Influenza A virus [5].
